Screening data from PubChem BioAssay.
Rows were chosen to be rich in hits. Some 5.9% of all compounds tested hit in one or more screens of this group.
Pf Dd2 growth = P. falciparum Dd2 growth inhibitors, primary screen, SYBR Green fluorescence, single dose replicates; activity change, % at 10 µM; 72 h; stronger effect = lower value; hit rate 2.3% among 94,000; in the data active = activity change below about -80%; inconclusive = no clear call, values can overlap the other calls
IDH1 mut inh = inhibitors of IDH1 R132H reductase, primary screen, biochemical, plate reader, single point; Isocitrate dehydrogenase [NADP] cytoplasmic (Homo sapiens), O75874; diaphorase/resazurin fluorescence, 60 min; inhibition, % at 10 µM; hit rate 0.18% among 70,000; in the data active = inhibition above about 34%; inconclusive = no clear call, values can overlap the other calls; inactive = below about 11%;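 also: 0% = DMSO and 100% = no enzyme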
KDM4C inh = inhibitors of GASC-1 (KDM4C) histone demethylase, primary screen, biochemical, single concentration HTS | Lysine-specific demethylase 4C (Homo sapiens), Q9H3R0 | GST-KDM4C 2-372, H3K9me3 peptide, LANCE TR-FRET | inhibition, % at 12.5 µM | hit rate 0.15% among 96,000 | AID 720574, 2013;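 active = mean replicate inhibition above about 25%, with at least 55% of replicates also reaching it, limit read from the data, passing the limit was not always enough; inconclusive = only one of those two conditions met; inactive = neither condition met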
Target sequence (Q9H3R0 2-372 limits assumed): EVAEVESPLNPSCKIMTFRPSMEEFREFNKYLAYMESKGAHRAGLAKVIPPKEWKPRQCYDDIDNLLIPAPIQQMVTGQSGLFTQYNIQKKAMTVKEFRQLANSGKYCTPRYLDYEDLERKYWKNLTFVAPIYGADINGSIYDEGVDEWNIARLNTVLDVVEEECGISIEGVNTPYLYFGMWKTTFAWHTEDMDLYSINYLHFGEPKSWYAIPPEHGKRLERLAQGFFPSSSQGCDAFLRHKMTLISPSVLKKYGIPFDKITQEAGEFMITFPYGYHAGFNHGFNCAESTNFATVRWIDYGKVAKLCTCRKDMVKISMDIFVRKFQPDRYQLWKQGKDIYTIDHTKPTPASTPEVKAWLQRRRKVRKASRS
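Material: N-terminal GST-fused human GASC-1 (KDM4C) fragment, residues 2-372. Input: 10 nM enzyme. Incubation: enzyme reaction 30 min, then detection 60 min, both room temperature. Doses: one test concentration per compound. Read-out basis: inhibition from TR-FRET ratio decrease. Detection: LANCE TR-FRET, excitation 340 nm, emissions 618 and 671 nm.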
T cruzi growth-1 = T. cruzi intracellular proliferation inhibitors, primary screen, cell-based, beta-gal Tulahuen parasites, NIH3T3 host, luminescence. hit rate 5.9% among 77,000. T. cruzi beta-gal in NIH3T3, GalScreen luminescence, 90 h. inhibition, % at 8.34 µM;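 active = mean inhibition above about 93%, with at least 55% of replicates each passing it, limit read from the data, passing the limit was not always enough; inconclusive = only one of those two conditions holds; inactive = neither condition holds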
T cruzi growth-2 = T. cruzi intracellular proliferation inhibitors, confirmation, cell-based, NIH3T3 host, beta-gal parasite, luminescence, cherry-pick. shares compounds with T cruzi growth-1. T. cruzi beta-gal in NIH3T3, GalScreen luminescence, 90 h. inhibition, % at 8.35 µM. hit rate 72% among 5,600. AID 651739, 2012;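 active = mean replicate inhibition above about 95% and at least 55% of replicates individually reaching it, limit read from the data; inconclusive = only one of the two criteria is met; inactive = neither criterion is met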
T cruzi growth-3 = inhibitors of intracellular T. cruzi replication, confirmation, NIH3T3 host cells, beta-gal parasites, cherry-pick, set 2; shares compounds with T cruzi growth-1; T. cruzi beta-gal in NIH3T3, GalScreen luminescence, 90 h; inhibition, % at 2.09 µM; hit rate 21% among 5,600;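 active = mean inhibition above about 95%, with at least 55% of replicates also reaching it, limit read from the data; inconclusive = meets just one of the two conditions; inactive = meets neither condition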;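 also: plate controls were neutral control median for no effect and positive control median for full effect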
NIH3T3 tox = cytotoxicity in mouse NIH/3T3 fibroblasts, confirmation, cytotoxicity control for T. cruzi proliferation inhibitor project, cell-based, cherry-pick, single point | shares compounds with T cruzi growth-1 | NIH/3T3 viability, CellTiter-Glo ATP luminescence, 90 h | cytotoxicity (signal decrease), % at 8.35 µM | hit rate 14% among 5,600;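 active = mean signal decrease across replicates above about 35% based on untreated-well scatter, with enough replicates individually passing, limit read from the data; inconclusive = no rule stated though some were filed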;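 also: 0% = median of neutral control wells and 100% = median of positive control wells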
3T3 cytotox 2 = NIH/3T3 fibroblast cytotoxicity, confirmation, cytotoxicity control, cell-based, cherry-pick, single point, set 2; inhibition, % at 24.9 µM; hit rate 56% among 5,600; NIH/3T3 viability, CellTiter-Glo ATP luminescence, 90 h; shares compounds with T cruzi growth-1;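 active = mean loss of cell viability signal at or above a set limit, and enough replicates individually reaching it; inconclusive = meets only the mean limit or only the replicate share; inactive = meets neither condition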;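 also: 0% = median of neutral control wells and 100% = median of positive control wells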
* = called active by the depositor.

Screening COCC#Cc1ccc([C@H]2[C@H](CO)N3CCCCN(Cc4cncnc4)C[C@@H]23)cc1 returned Pf Dd2 growth 15, KDM4C inh -1, T cruzi growth-1 115*, T cruzi growth-2 98*, T cruzi growth-3 48, NIH3T3 tox -11 and 3T3 cytotox 2 -9.
For Cc1ccc(S(=O)(=O)N(C)C[C@H]2OCCCC[C@@H](C)Oc3ccc(NC(=O)Nc4ccccc4)cc3C(=O)N([C@@H](C)CO)C[C@H]2C)cc1 the results were Pf Dd2 growth -74, IDH1 mut inh -2, KDM4C inh 0, T cruzi growth-1 inconclusive, T cruzi growth-2 106*, T cruzi growth-3 103*, NIH3T3 tox -17 and 3T3 cytotox 2 19.
Screening CC(C)NC(=O)N1CCCCN2[C@H](CO)[C@H](c3ccc(C#CC4CC4)cc3)[C@H]2C1 returned Pf Dd2 growth -5, KDM4C inh 1, T cruzi growth-1 110*, T cruzi growth-2 113*, T cruzi growth-3 55, NIH3T3 tox 8 and 3T3 cytotox 2 66*.
For CC(C)CC#Cc1ccc2c(c1)O[C@H](CN(C)C(=O)NC1CCCC1)[C@H](C)CN([C@H](C)CO)S2(=O)=O the results were Pf Dd2 growth -11, IDH1 mut inh 0, KDM4C inh 0, T cruzi growth-1 120*, T cruzi growth-2 103*, T cruzi growth-3 93, NIH3T3 tox 18 and 3T3 cytotox 2 104*.
For O=C(Cn1cnc2ccccc2c1=O)Nc1ccc(F)cc1F the results were IDH1 mut inh 1.
For CCc1c(O)nc(SCC(=O)Nc2ccc(C(C)=O)cc2)[nH]c1=O the results were IDH1 mut inh 0.
`COc1cccc(C#Cc2cnc3c(c2)C(=O)N([C@H](C)CO)C[C@@H](C)[C@H](CN(C)C)O3)c1` gave Pf Dd2 growth -50, IDH1 mut inh 4, KDM4C inh -1, T cruzi growth-1 102*, T cruzi growth-2 102*, T cruzi growth-3 44, NIH3T3 tox 29 and 3T3 cytotox 2 105*.
CCn1cc(C(C)NC(=S)Nc2ccc(OC)cc2OC)c(C)n1 (stereo not given) was read as IDH1 mut inh 0.
`Cc1ccc(S(=O)(=O)N(C)C[C@H]2Oc3cc(-c4cccc(F)c4)ccc3S(=O)(=O)N([C@@H](C)CO)C[C@H]2C)cc1` gave Pf Dd2 growth 6, IDH1 mut inh 0, KDM4C inh 0, T cruzi growth-1 119*, T cruzi growth-2 103*, T cruzi growth-3 inconclusive, NIH3T3 tox -16 and 3T3 cytotox 2 49*.
CN(C)C(=O)c1ccc(-c2ccc(C3[C@@H]4CN(Cc5cccnc5)C[C@H]3N4)cc2)cc1 (stereo not given in full) was read as Pf Dd2 growth -16 and KDM4C inh 1.
C[C@H](CO)N1C[C@H](C)[C@H](CN(C)Cc2ccncc2)Oc2cc(-c3ccccc3)ccc2S1(=O)=O was read as Pf Dd2 growth -40, IDH1 mut inh 0, KDM4C inh 1, T cruzi growth-1 95*, T cruzi growth-2 105*, T cruzi growth-3 99*, NIH3T3 tox 24 and 3T3 cytotox 2 40*.
Screening CCCC#Cc1ccc([C@H]2[C@@H](CO)N3CCCCN(Cc4ccncc4)C[C@H]23)cc1 returned Pf Dd2 growth -71, KDM4C inh 2 and T cruzi growth-1 49.
`COc1cc(NC(=O)C(C)Oc2cccc(Cl)c2)c(C(=O)O)cc1OC` (stereo not given) gave IDH1 mut inh -1.
Screening C[C@H](CO)N1C[C@H](C)[C@@H](CN(C)S(C)(=O)=O)Oc2c(NC(=O)CCCCCC(=O)Nc3ccccc3N)cccc2C1=O returned Pf Dd2 growth 68, IDH1 mut inh 0 and KDM4C inh 1.
`CN(C)c1ccc2c(c1)[C@H]1C[C@H](CC(=O)NCc3ccc(Oc4ccccc4)cc3)O[C@H](CO)[C@H]1O2` gave Pf Dd2 growth -90*, IDH1 mut inh -2, KDM4C inh 9, T cruzi growth-1 135*, T cruzi growth-2 76, T cruzi growth-3 32, NIH3T3 tox -9 and 3T3 cytotox 2 56*.
For Cc1ccc(OCC(=O)Nc2ccc(Cl)c(-c3nc4ccccc4s3)c2)cc1 the results were IDH1 mut inh 0.
For CN(CC(=O)Nc1ccccc1C#N)S(=O)(=O)c1ccc(Br)cc1 the results were IDH1 mut inh 0.
`O=C(c1ccccn1)N1CC[C@@H]2[C@H](CO)Nc3ccc(C#Cc4ccccc4)cc3[C@@H]21` gave Pf Dd2 growth 2, KDM4C inh -2 and T cruzi growth-1 84.
For C[C@@H]1CCCCO[C@@H](CN(C)S(=O)(=O)c2ccc(F)cc2)[C@@H](C)CN([C@H](C)CO)C(=O)c2cc(NS(=O)(=O)c3ccc(F)cc3)ccc2O1 the results were Pf Dd2 growth -47, KDM4C inh 0 and T cruzi growth-1 49.
C[C@@H]1CN([C@H](C)CO)S(=O)(=O)c2ccc(C#CCC3CCCC3)cc2O[C@H]1CN(C)C was read as Pf Dd2 growth -22, IDH1 mut inh -1, KDM4C inh -1 and T cruzi growth-1 41.
Screening C[C@H](CO)N1C[C@H](C)[C@H](CN(C)Cc2cccc(C(F)(F)F)c2)Oc2ncc(/C=C/c3ccccc3)cc2C1=O returned Pf Dd2 growth -51, IDH1 mut inh 0, KDM4C inh 1, T cruzi growth-1 116*, T cruzi growth-2 105*, T cruzi growth-3 112*, NIH3T3 tox -19 and 3T3 cytotox 2 80*.
